Test: Toxicity liver stage against HepG2, at 10uM
Assay type: cell-based
Set-up: test concentration 10 uM, cell line HepG2-A16-CD81EGFP
Conditions: human, HepG2-A16-CD81EGFP cells; read-out: INHIBITION
Method in brief: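 Uninfected HepG2-A16-CD81EGFP cells, 3 × 10^3 per well, 1536-well, plated on prespotted compound at 10 μM final, parasite-free screening media added to match infected plates; puromycin 10 μM positive, DMSO 0.5% negative; run in parallel with 48 h PbLuc assay at 37 °C, 5% CO2; viability by CellTiter-Glo luminescence, normalized to controls.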

SMILES	cytotoxicity at 10 µM [%]
CCN(CC)CCNC(=O)CCc1c(C)nn(-c2cccc(Cl)c2)c1C	-5.34
O=C(c1ccc2c(c1)COC2)N1CCN(CC2CC2)CC1	-7.18
CC(Cn1ccnc1)NC(=O)NCCc1cccs1 (configuration not stated)	-3.16
CNc1cc2c(nn1)CCN(C(=O)c1cc(C)no1)C2	-15.8
COc1ccnc(N2CCN(Cc3nc(-c4ccoc4)no3)CC2)c1	-10.9
Cn1ncnc1NCc1ccccc1Cl	-8.04
O=C(Nc1nccs1)C1CCCN1Cc1ccccn1 (configuration not stated)	-20
Cc1csc(CN2CC[C@H]3C[C@H](c4noc(C)n4)O[C@@H]3C2)n1	-2.97
CCOCCCNC(=O)c1nn(CC)cc1Cl	2.06
O=C(NC1CC1)[C@H]1CN(Cc2ccc3c(c2)OCO3)C[C@H]2OCC[C@@H]12	3.56
CN(Cc1nccs1)C1CCN(c2ncccn2)CC1	10.1
c1nc(N2CCN(Cc3nnnn3C3CC3)CC2)c2sccc2n1	24.5
CC(C)CNC(=O)c1sccc1-n1cnnn1	0.00426
COc1ncccc1CN1CCn2c(Cn3cncn3)cnc2C1	-3.17
CCNC(=O)NC1CN(Cc2ccncc2Cl)C[C@@H]1OC (some centres not stated)	1.85
Cc1cc(=O)n2ncnc2n1CC(O)c1cc(Cl)ccc1Cl (configuration not stated)	3.19
CC(C(=O)N1CCN(c2ccc(F)cc2)CC1)n1ccnc1 (configuration not stated)	1.05
CC(CN1CCOCC1)NC(=O)NCCc1ccc(Cl)s1 (configuration not stated)	-8.36
Cc1nc(CN2CCc3ncnc(C)c3CC2)cs1	-1.8
Cc1ccc(NC2CCCN(Cc3ccc(Cl)cc3)C2)nn1 (configuration not stated)	-5.98
NCC1Cc2cccc(-c3ccc(O)c(F)c3)c2O1 (configuration not stated)	-40.2
O=C(Cn1cnc2ccsc2c1=O)NCCCc1nnc2ccccn12	1.43
O=C(CNc1cc2c(cc1Cl)OCCCO2)NCc1ccc(F)cc1	0.854

SMILES	cytotoxicity at 10 µM [%]
C1CCC(N2CCCN(c3nc(C4CC4)no3)CC2)C1	-9.13
CC(C)CNc1nnc(SC(C(=O)NCc2cccnc2)C(C)C)s1 (configuration not stated)	-5.9
OC(CN1CCC(c2ccn[nH]2)CC1)c1cccc(C(F)(F)F)c1 (configuration not stated)	-12.1
CC(C)C1SCC(=O)Nc2c1cnn2C(C)C (configuration not stated)	4
O=C(O)CC[C@@H]1CN(c2ccncc2)CC[C@@H]1N1CCOCC1	0.0482
COc1ccc(-c2noc([C@@H]3C[C@@H](O)CN3C3CCN(C)CC3)n2)cc1	-1.16
COc1ccnc(N(C)Cc2ccco2)n1	14
CCS(=O)(=O)N1CCC(c2nnc(C(F)(F)F)o2)CC1	-11
c1cc(-c2cnccn2)cc(-c2ccn(CCCN3CCCCC3)n2)c1	-2.15
O=C(c1cc[nH]n1)N1CCc2c(nc(N3CCCCC3)[nH]c2=O)C1	15.5
CCOc1ccc(OCC)c(NCc2cc(C)on2)c1	-40.1
CN1CCN(c2ncnc3c2CCN(C(=O)c2cccn2C)CC3)CC1	-71
Cc1ccc(N2CCO[C@H]3CN(Cc4nccs4)C[C@H]32)nn1	-94.7
O=C(CC1CCCC1)NCCS(=O)(=O)N1CCN(c2ncccn2)CC1	-1
CC(C)Nc1cccc(CC2CCN(C)C2)n1 (configuration not stated)	-27.6
O=C(CC1CC1)N1CCCC2(CCC(=O)N2CC2CC2)CC1 (configuration not stated)	0.964
Cn1cc(CNC[C@H]2Cn3ccnc3CO2)c2ccccc21	-1.91
Cc1c(C(=O)O)oc2ccc(I)cc12	-1.87
CCNC(=O)N1CCN(Cc2nc3ccccc3[nH]2)[C@@H]2CS(=O)(=O)C[C@@H]21	14.1
Cc1cc(C)n(C2CCN(C(=O)c3cn4ccsc4n3)C2)n1 (configuration not stated)	6.59
CC(C)(C)c1noc(CNc2ccccc2N2CCC(O)CC2)n1	0.965
O=C(C1=CCCC1)N1C[C@@H]2COC[C@]2(COc2cccnc2)C1	-5.38
O=C(c1cccnc1)N1CCCC1c1cc[nH]n1 (configuration not stated)	-26.5

SMILES	cytotoxicity at 10 µM [%]
Cc1ccc(C(=O)NC2CCCN(c3ncccn3)C2)cn1 (configuration not stated)	-7.08
CC(C)(O)CCc1cccc(C(=O)N[C@@H](CO)C(N)=O)c1	4.76
CSCCC(O)C(=O)N1CCCN(Cc2cccnc2)CC1 (configuration not stated)	8.2
CCOCC(O)CN1CCN(C(=O)c2cccnc2OC)CC1 (configuration not stated)	-4.71
CCC(=O)N1CCC2(CC1)CNC(=O)c1cc(C)ccc1O2	-20
CCOC(=O)CCC(=O)N1CCC(CSCc2ccco2)CC1	-10.3
c1cnc(N2CCC3(CC2)CC(NCC2CC2)c2ccccc23)nc1 (configuration not stated)	22.4
CS(=O)(=O)NC(=O)CCc1cccc(OC2CCCC2)c1	-5.01
CC1(COc2ccccc2)NCCc2[nH]cnc21 (configuration not stated)	-0.254
CCN(CC)C(CNC(=O)c1ccc(-n2cncn2)cc1)c1ccsc1 (configuration not stated)	-141
CC(=O)N1CC2(CCN(C(=O)c3ccc4c(c3)OCCO4)CC2)C1	-11.8
O=C(c1ccc(-n2ccnc2)cc1)N1CCCC(n2ccnc2)C1 (configuration not stated)	-21.1
CC1(C)OC(=O)N(CCOc2ccc(F)cc2)C1=O	-8.68
CCn1cnnc1C1CCN(C(=O)c2cccc(OC)c2OC)CC1	-7.96
Cc1nn(C)c(C)c1-c1cc(-c2cnn(C)c2C2CC2)c(C#N)c(N)n1	18
CCS(=O)(=O)c1ccc2oc([C@H]3CCN(Cc4cccnc4)C3)nc2c1	19.7
O=C(NC(Cc1ccsc1)c1nccs1)C1CC1 (configuration not stated)	-28.3
Cc1nnsc1C(=O)NCc1cccnc1N(C)C	-12.2
CN(c1ccc(CNC(=O)c2ccc(O)nc2)cc1)C1CCCCC1	-0.77
N#Cc1c(Cl)nsc1NCc1ccnc(OCC(F)(F)F)c1	12.5
Cc1nc(C)n(CC2CCCN2CC(=O)N(C)Cc2ccc(C)o2)n1 (configuration not stated)	8.52
CCN(Cc1ccoc1)c1ncc(S(N)(=O)=O)s1	5.73
Cc1ccc(-c2cn3c(n2)CO[C@@H](CNCc2nccs2)C3)cc1	-7.31

SMILES	cytotoxicity at 10 µM [%]
CN1CCN(C(=O)C2CCN(c3cccnn3)CC2)CC1	-0.353
Cc1csc(C2CCCCN2C(=O)CN(C)C2CC2)n1 (configuration not stated)	-1.9
CCC1CN(C(=O)c2ccccc2C#N)CCN1C(C)C (configuration not stated)	-0.772
O=C(NCc1cccnc1)[C@H]1C[C@@H]2CCN(c3ccncn3)C[C@H]2O1	7.95
COc1ccc([C@@H]2CN(c3cnccn3)C[C@H]2N(C)C)cc1	6.55
CC(C)c1noc(CN2CCN(C(=O)c3cc(Cl)ccc3F)CC2)n1	-6.8
CCOc1ncccc1CNC(=O)N1CCCC1c1cccs1 (configuration not stated)	4.93
COc1c(C(=O)NCC2CCCO2)nnn1Cc1ccccc1 (configuration not stated)	7.47
Cc1nn(-c2ccc(C(=O)O)cc2)c2c1C(CC(C)C)SCC(=O)N2 (configuration not stated)	-2.43
Cn1cnc2c1C(C(=O)N1CCCO1)N(C(=O)c1ccccc1)CC2 (configuration not stated)	-0.234
COC(CNC(=O)C1CC1)c1ccc(C)s1 (configuration not stated)	-3.08
COc1ncc(-c2nccn2-c2ccccc2CN2CCOCC2)cn1	3.31
COCCN1CCC(NC(=O)C2(c3cc(C)cc(C)c3)CC2)CC1	-4.37
Cc1cccc(CS(=O)(=O)NCC(O)Cc2ccccc2)c1 (configuration not stated)	-19.5
Cn1nnnc1SCCC(=O)NCC1Cc2ccccc2O1 (configuration not stated)	9.35
Cc1cccc(CO[C@@H]2CC[C@H]3[C@H]2OCCN3Cc2ccsc2)n1	-16.3
CN(C)Cc1ccc(C(=O)N2CCCC(n3cccn3)C2)cc1 (configuration not stated)	-0.798
CCOC(=O)Cc1cs/c(=N/C(=O)COc2cnc(C)cc2O)[nH]1	4.62
Cc1ccc(N2CC[C@H]3OCC[C@@]3(C(=O)N3CCCO3)C2)nn1	-1.22
CCSCC(C)NCc1cn2ccccc2n1 (configuration not stated)	-7.38
O=C(CNC(=O)C1CC1)NCCOc1cccc(Cl)c1Cl	5.04
Cn1cc(C(=O)NCC(Cc2cccc(F)c2)N2CCCCC2=O)nn1 (configuration not stated)	-1.13
Cn1c2c(ccc1=O)CC(NC(=O)c1ccsc1)CC2 (configuration not stated)	-1.87

SMILES	cytotoxicity at 10 µM [%]
CCCn1ccnc1CN1C[C@@H](NC(C)=O)[C@H](c2ccc(OC)cc2)C1	0.344
O=C(c1ccco1)N1CCO[C@@H]2CN(c3ncc(F)cn3)CC[C@@H]2C1	4.74
Cc1ccc(C)n1-c1c(C(=O)NCC(C)N(C)C)cnn1C (configuration not stated)	15.9
CCS(=O)(=O)N1CC[C@@H]2[C@H]1CCC(=O)N2CCOC	-104
O=C(O)[C@@H]1CN(C(=O)c2ccc3[nH]nnc3c2)C[C@H]1c1ccccc1	-130
Cc1cc(C)n(C2CN(CCC(=O)NC3CCCCC3)C2)n1	1.04
COCCC(=O)N1C[C@@H]2CC[C@H]1CN(C1Cc3ccccc3C1)C2	-7.43
CC(Cn1ccnc1)NC(=O)NCCc1ccc(Cl)s1 (configuration not stated)	-12.4
CCC(CO)N(Cc1cccc(-n2cccn2)c1)Cc1ccccn1 (configuration not stated)	6.95
CCC(C)(C)NC(=O)Nc1nnc(-c2ccccn2)s1	6.39
CNC(=O)NCC1CCC2(CCN(C(=O)c3ccccc3)CC2)CO1 (configuration not stated)	-97.2
Cc1c[nH]c(C2COCCN2C(=O)c2ccc(=O)[nH]n2)n1 (configuration not stated)	-8.77
O=C(CCc1ccco1)NS(=O)(=O)N1CCOc2ccccc21	6.07
Cc1cc(C(C)NCCN2CCC(N(C)C)CC2)c(C)s1 (configuration not stated)	-0.85
CCN(CCCNCc1c(C)nn(C)c1N(C)C)S(C)(=O)=O	-6.89
COCCOc1cccc(C(=O)N2CCCC(n3cccn3)C2)c1 (configuration not stated)	-7.81
CNS(=O)(=O)c1ccc(CNC(=O)N(C)C(C)COC)cc1 (configuration not stated)	-5.12
CN(C)C(=O)NCc1ncn2c1CN(Cc1ccco1)CCC2	8.22
C[C@]1(O)CCN(Cc2cccnc2)C[C@@H]1Oc1cccc(F)c1	-8.22
CC(=O)c1cccc(CN2CCCC23CCN(c2ccccn2)CC3)c1	-15.4

Reference: ChEMBL document CHEMBL4513216, “Probing the Open Global Health Chemical Diversity Library for Multistage-Active Starting Points for Next-Generation Antimalarials” (ACS Infect Dis, 2020)
